Broadly, the Km is the substrate concentration at which the rate is half of its maximum.

One protein from ChEMBL document CHEMBL1134486, “Synthesis and biological evaluation of purine-containing butenolides” (J Med Chem, 2001) can be followed below.

Compound in data set [1]: COC1=C(OC)/C(=C/Cn2cnc3c(N)ncnc32)OC1=O
Briefly: (§1) Rate of deamination in the presence of calf mucosal adenosine deaminase (ADA). In a few lines:
(§2)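 Deamination rates followed with calf mucosal ADA (EC 3.5.4.4) in buffer solutions; Km and Vmax relative to adenosine as substrate; inhibition (Ki) assessed with adenosine as substrate.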

Compound in data set [2]: COC1=C(OC)C(O)(CCn2cnc3c(N)ncnc32)OC1=O
The description is as §1. The gist of the method:
as §2

B1: Adenosine deaminase (Bos taurus), P56658 (protein)
chain: MAQTPAFNKPKVELHVHLDGAIKPETILYYGRKRGIALPADTPEELQNIIGMDKPLSLPEFLAKFDYYMPAIAGCREAVKRIAYEFVEMKAKDGVVYVEVRYSPHLLANSKVEPIPWNQAEGDLTPDEVVSLVNQGLQEGERDFGVKVRSILCCMRHQPSWSSEVVELCKKYREQTVVAIDLAGDETIEGSSLFPGHVKAYAEAVKSGVHRTVHAGEVGSANVVKEAVDTLKTERLGHGYHTLEDATLYNRLRQENMHFEVCPWSSYLTGAWKPDTEHPVVRFKNDQVNYSLNTDDPLIFKSTLDTDYQMTKNEMGFTEEEFKRLNINAAKSSFLPEDEKKELLDLLYKAYGMPSPASAEQCL
Turning to B1, the Km in data set [1] was 266 µM; in data set [2], over 800 µM.
